In ChEMBL document CHEMBL4342513, “Implementation of the CYP Index for the Design of Selective Tryptophan-2,3-dioxygenase Inhibitors” (ACS Med Chem Lett, 2020):
Converted amounts (≈) assume the structure as drawn.

Assays:
[1] = target: T1, Tryptophan 2,3-dioxygenase (Homo sapiens, UniProt P48775); experiment: Inhibition of recombinant human TDO using L-tryptophan as substrate preincubated for 5 mins followed by substrate addition and measured after 15 mins by RapidFire-Mass spectrometry
[2] = target: T1, Tryptophan 2,3-dioxygenase; experiment: Inhibition of TDO in human SW48 cells after 24 hrs by NFK green reagent based assay; format: cell-based
[3] = target: Indoleamine 2,3-dioxygenase 1 (Homo sapiens, UniProt P14902); experiment: Inhibition of IDO1 in human A172 cells after 24 hrs in presence of IFNgamma by NFK green reagent based assay; format: cell-based
Homo sapiens [4] = organism: Homo sapiens; experiment: Selectivity index, ratio of EC50 for inhibition of IDO1 in human A172 cells in presence of IFNgamma to EC50 for inhibition of TDO in human SW48 cells; format: cell-based
[5] = Lipophilicity, log D of compound at pH 7.4; format: physicochemical; conditions: buffer
[6] = Clearance in human liver microsomes; format: ADME, Microsome
In short: (§1)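 Clearance was measured in liver microsome incubations from human, rat and mouse. It is expressed as scaled clearance in mL/min/kg.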

[7] = Clearance in rat liver microsomes; format: ADME, Microsome; in short: as §1
[8] = Clearance in mouse liver microsomes; format: ADME, Microsome; in short: as §1
[9] = target: T1, Tryptophan 2,3-dioxygenase; experiment: Inhibition of TDO (unknown origin)
Cytochrome P450 3A4 = Cytochrome P450 3A4 (Homo sapiens, UniProt P08684); experiment: Inhibition of CYP3A4 (unknown origin); format: ADME
Homo sapiens [10] = organism: Homo sapiens; experiment: Selectivity index, ratio of IC50 for inhibition of CYP3A4 (unknown origin) to EC50 for inhibition of EC50 for inhibition of TDO in human SW48 cells; format: cell-based
[11] = Apparent permeability across apical to basolateral side in MDCK cells; format: ADME, cell-based, Canis lupus familiaris; conditions: dog
[12] = Kinetic solubility of compound; format: physicochemical; conditions: read-out: Kinetic_solubility
[13] = Clearance in iv dosed mouse plasma; format: ADME, organism-based
In short: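 Compounds were given to mice as discrete (single-compound) intravenous doses. Plasma clearance (CLp) is expressed in mL/min/kg.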

[14] = Protein binding in mouse plasma assessed as unbound fraction; format: ADME, cell-free
[15] = Unbound clearance in mouse plasma; format: ADME, cell-free
[16] = Volume of distribution at steady state in mouse; format: ADME, organism-based; conditions: in vivo, read-out: Vdss
[17] = Half life in mouse; format: ADME, organism-based; conditions: in vivo
[18] = Oral bioavailability in mouse at 1 mg/kg dosed as cassette formulation; format: ADME, organism-based; conditions: in vivo
[19] = AUC (infinity) in mouse; format: ADME, organism-based; parameters: time infinity; conditions: in vivo, BLD = below limit of detection

T1 sequence (P48775 whole entry): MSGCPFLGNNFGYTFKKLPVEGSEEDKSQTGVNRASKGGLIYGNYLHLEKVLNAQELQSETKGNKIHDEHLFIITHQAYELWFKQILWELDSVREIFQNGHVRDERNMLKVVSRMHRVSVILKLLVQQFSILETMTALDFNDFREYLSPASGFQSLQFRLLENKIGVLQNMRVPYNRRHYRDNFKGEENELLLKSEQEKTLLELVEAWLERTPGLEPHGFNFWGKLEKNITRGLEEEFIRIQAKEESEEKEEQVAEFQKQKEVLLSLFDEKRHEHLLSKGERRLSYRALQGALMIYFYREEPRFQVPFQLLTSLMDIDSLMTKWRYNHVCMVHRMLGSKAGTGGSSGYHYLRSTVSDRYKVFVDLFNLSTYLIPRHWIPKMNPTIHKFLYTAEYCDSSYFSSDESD
Chain of Cytochrome P450 3A4 (P08684 whole entry): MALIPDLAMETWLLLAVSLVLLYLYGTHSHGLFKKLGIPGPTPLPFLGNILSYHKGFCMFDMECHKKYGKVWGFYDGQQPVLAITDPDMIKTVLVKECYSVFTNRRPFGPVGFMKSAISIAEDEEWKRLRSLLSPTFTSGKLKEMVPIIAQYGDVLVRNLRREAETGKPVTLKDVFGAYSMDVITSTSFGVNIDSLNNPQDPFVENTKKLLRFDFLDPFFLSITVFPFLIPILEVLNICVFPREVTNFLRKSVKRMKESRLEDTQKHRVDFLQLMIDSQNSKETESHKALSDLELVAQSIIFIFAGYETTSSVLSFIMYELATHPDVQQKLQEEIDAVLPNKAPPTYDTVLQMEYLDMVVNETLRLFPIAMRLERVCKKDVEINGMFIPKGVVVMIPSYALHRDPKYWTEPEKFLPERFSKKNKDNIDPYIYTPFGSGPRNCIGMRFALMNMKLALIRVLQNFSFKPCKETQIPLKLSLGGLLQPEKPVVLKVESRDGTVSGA
Chain of Indoleamine 2,3-dioxygenase 1 (P14902 whole entry): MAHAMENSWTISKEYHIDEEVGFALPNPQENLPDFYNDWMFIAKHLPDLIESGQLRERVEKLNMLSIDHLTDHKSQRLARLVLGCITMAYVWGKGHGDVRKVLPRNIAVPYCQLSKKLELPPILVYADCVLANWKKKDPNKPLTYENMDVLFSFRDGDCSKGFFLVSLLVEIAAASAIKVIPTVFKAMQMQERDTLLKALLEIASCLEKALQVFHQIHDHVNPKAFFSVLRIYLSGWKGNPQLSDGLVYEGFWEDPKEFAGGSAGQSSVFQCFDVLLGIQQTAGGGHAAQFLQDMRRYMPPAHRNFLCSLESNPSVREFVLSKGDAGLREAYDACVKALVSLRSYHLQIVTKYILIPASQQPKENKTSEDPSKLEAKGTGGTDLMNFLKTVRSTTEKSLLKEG

## OCCC1c2ccccc2-n2nncc21 (centres undefined)
[1]
  IC50: > 25000 nM

## C[C@H]([C@H](O)c1ccccc1)[C@H]1c2ccccc2-c2cncn21
[2]
  EC50: ≤ 32 nM

## C[C@H]([C@H](O)C1CCCCC1)[C@H]1c2ccccc2-c2cncn21
[2]
  EC50: 62 nM
[3]
  EC50: 670 nM
Homo sapiens [4]
  Ratio EC50: 11
[5]
  logD: 3.9
[6]
  CLhep predicted: 16 mL/min/kg
[7]
  CLhep predicted: 42 mL/min/kg
[8]
  CLhep predicted: 75 mL/min/kg

## O[C@H](C[C@H]1c2c(F)cccc2-c2cncn21)[C@H]1CC[C@H](O)CC1 [NAVOXIMOD]
[9]
  EC50: 2000 nM

## N#Cc1ccc2c(c1)[C@@H](O)[C@H]([C@H]1c3ccccc3-c3cncn31)CC2
[2]
  EC50: 60 nM
[3]
  EC50: 690 nM
Homo sapiens [4]
  Ratio EC50: 12
[6]
  CLhep predicted: 14 mL/min/kg
[7]
  CLhep predicted: 44 mL/min/kg
[8]
  CLhep predicted: 79 mL/min/kg
Cytochrome P450 3A4
  IC50: 3300 nM
Homo sapiens [10]
  Ratio IC50/EC50: 55
[11]
  Papp A→B: 1.7 ×10⁻⁶ cm/s

## OCCC1c2ccccc2-c2cnsc21 (centres undefined)
[1]
  IC50: 7000 nM

## O[C@@H]1c2ccncc2CC[C@H]1[C@H]1c2ccccc2-c2cncn21
[3]
  EC50: 800 nM
Homo sapiens [4]
  Ratio EC50: 17
[6]
  CLhep predicted: 11 mL/min/kg
[7]
  CLhep predicted: 46 mL/min/kg
[8]
  CLhep predicted: 67 mL/min/kg
Cytochrome P450 3A4
  IC50: < 100 nM
Homo sapiens [10]
  Ratio IC50/EC50: < 2

## Cn1ncc2c1CC[C@@H]([C@H]1c3ccccc3-c3cncn31)[C@@H]2O
[2]
  EC50: 380 nM
[3]
  EC50: 13000 nM
Homo sapiens [4]
  Ratio EC50: 34
[6]
  CLhep predicted: < 3.9 mL/min/kg
[7]
  CLhep predicted: 19 mL/min/kg
[8]
  CLhep predicted: 46 mL/min/kg
Cytochrome P450 3A4
  IC50: 3300 nM
Homo sapiens [10]
  Ratio IC50/EC50: 9

## OCCC1c2ccccc2-n2cncc21 (centres undefined)
[1]
  IC50: 60 nM

## OCCn1c2ccccc2c2cncn21
[1]
  IC50: 20 nM

## O[C@@H]1c2ccccc2CC[C@H]1[C@H]1c2ccccc2-c2cncn21
[3]
  EC50: 240 nM
[6]
  CLhep predicted: 11 mL/min/kg
[7]
  CLhep predicted: 47 mL/min/kg
[8]
  CLhep predicted: 75 mL/min/kg

## O=C1CC(c2c[nH]c3ccc(F)cc23)C(=O)N1 (centres undefined) [PF-06840003]
[9]
  IC50: > 10000 nM

## O[C@@H]1c2nncn2CC[C@H]1[C@H]1c2ccccc2-c2cncn21
[2]
  EC50: 7400 nM
[3]
  EC50: > 25000 nM
Homo sapiens [4]
  Ratio EC50: > 3
[6]
  CLhep predicted: < 3.9 mL/min/kg
[7]
  CLhep predicted: 6.1 mL/min/kg
[8]
  CLhep predicted: 14 mL/min/kg
Cytochrome P450 3A4
  IC50: > 10000 nM
Homo sapiens [10]
  Ratio IC50/EC50: > 1

## CN1CC[C@@H]([C@H]2c3ccccc3-c3cncn32)[C@H](O)C1
[3]
  EC50: 20000 nM
Homo sapiens [4]
  Ratio EC50: 14
[5]
  logD: 1.4

## NS(=O)(=O)NCCNc1nonc1C(=NO)Nc1ccc(F)c(Br)c1 [EPACADOSTAT]
[9]
  IC50: > 10000 nM

## c1ccc2c(c1)-c1cncn1[C@H]2C1CCCCC1
Homo sapiens [4]
  Ratio EC50: 13
[5]
  logD: 3.7
[6]
  CLhep predicted: 15 mL/min/kg
[7]
  CLhep predicted: 45 mL/min/kg
[8]
  CLhep predicted: 74 mL/min/kg

## CS(=O)(=O)c1ccc2c(c1)[C@@H](O)[C@H]([C@H]1c3ccccc3-c3cncn31)CC2
[2]
  EC50: 39 nM
[3]
  EC50: 880 nM
Homo sapiens [4]
  Ratio EC50: 23
[6]
  CLhep predicted: 6.6 mL/min/kg
[7]
  CLhep predicted: 33 mL/min/kg
[8]
  CLhep predicted: 64 mL/min/kg
Cytochrome P450 3A4
  IC50: 6000 nM
Homo sapiens [10]
  Ratio IC50/EC50: 150

## CP(C)(=O)c1ccc2c(c1)[C@@H](O)[C@H]([C@H]1c3ccccc3-c3cncn31)CC2
[2]
  EC50: 130 nM
[3]
  EC50: 10000 nM
Homo sapiens [4]
  Ratio EC50: 77
[6]
  CLhep predicted: < 3.9 mL/min/kg
[7]
  CLhep predicted: 19 mL/min/kg
[8]
  CLhep predicted: 39 mL/min/kg
Cytochrome P450 3A4
  IC50: 1600 nM
Homo sapiens [10]
  Ratio IC50/EC50: 12

## O[C@@H]1CC[C@H]1[C@H]1c2ccccc2-c2cncn21
[2]
  EC50: 36 nM
[3]
  EC50: 1400 nM
Homo sapiens [4]
  Ratio EC50: 67
[5]
  logD: 1.7
[6]
  CLhep predicted: 5.9 mL/min/kg
[7]
  CLhep predicted: 27 mL/min/kg
[8]
  CLhep predicted: 59 mL/min/kg

## OCCn1c2ccccc2n2cnnc12
[1]
  IC50: 17000 nM

## CS(=O)(=O)N1CC[C@@H]([C@H]2c3ccccc3-c3cncn32)[C@H](O)C1
[2]
  EC50: 87 nM
[3]
  EC50: 970 nM
Homo sapiens [4]
  Ratio EC50: 11
[5]
  logD: 0.7
Cytochrome P450 3A4
  IC50: > 10000 nM
Homo sapiens [10]
  Ratio IC50/EC50: > 120

## O[C@@H]1c2nonc2CC[C@H]1[C@H]1c2ccccc2-c2cncn21
[2]
  EC50: 54 nM
[3]
  EC50: 4600 nM
Homo sapiens [4]
  Ratio EC50: 85
[6]
  CLhep predicted: < 3.9 mL/min/kg
[7]
  CLhep predicted: 33 mL/min/kg
[8]
  CLhep predicted: 45 mL/min/kg
Cytochrome P450 3A4
  IC50: 8200 nM
Homo sapiens [10]
  Ratio IC50/EC50: 150
[11]
  Papp A→B: 23 ×10⁻⁶ cm/s
[12]
  solubility kinetic: 165 µM (≈ 48.6 µg/mL)
[13]
  clearance: 63 mL/min/kg
[14]
  fraction unbound: 0.27
[15]
  CL free: 230 mL/min/kg
[16]
  Vd: 1.1 L/kg
[17]
  half-life: 12.6 min
[18]
  bioavailability: < 5%
[19]
  AUC: Bld

## NC(=O)c1ccc2c(c1)[C@@H](O)[C@H]([C@H]1c3ccccc3-c3cncn31)CC2
[2]
  EC50: 35 nM
[3]
  EC50: 2600 nM
Homo sapiens [4]
  Ratio EC50: 74
[6]
  CLhep predicted: 7.4 mL/min/kg
[7]
  CLhep predicted: 26 mL/min/kg
[8]
  CLhep predicted: 67 mL/min/kg
Cytochrome P450 3A4
  IC50: 3600 nM
Homo sapiens [10]
  Ratio IC50/EC50: 100

## OCCC1c2ccccc2-c2cncn21 (centres undefined)
[1]
  IC50: 20 nM

## CS(=O)(=O)c1ccc2c(c1)CC[C@@H]([C@H]1c3ccccc3-c3cncn31)[C@@H]2O
[2]
  EC50: 65 nM
[3]
  EC50: 1300 nM
Homo sapiens [4]
  Ratio EC50: 20
[6]
  CLhep predicted: 6.9 mL/min/kg
[7]
  CLhep predicted: 46 mL/min/kg
[8]
  CLhep predicted: 81 mL/min/kg
Cytochrome P450 3A4
  IC50: 2800 nM
Homo sapiens [10]
  Ratio IC50/EC50: 43

## CC(=O)N1CC[C@@H]([C@H]2c3ccccc3-c3cncn32)[C@H](O)C1
[2]
  EC50: 3000 nM
[3]
  EC50: > 25000 nM
Homo sapiens [4]
  Ratio EC50: > 8
[5]
  logD: 1.1

## O[C@@H]1COCC[C@H]1[C@H]1c2ccccc2-c2cncn21
[2]
  EC50: 72 nM
[3]
  EC50: 1600 nM
Homo sapiens [4]
  Ratio EC50: 22
[5]
  logD: 1.3
Cytochrome P450 3A4
  IC50: 600 nM
Homo sapiens [10]
  Ratio IC50/EC50: 8.3

## CC(C)([C@H](O)c1ncco1)[C@H]1c2ccccc2-c2cncn21
[2]
  EC50: 71 nM
[5]
  logD: 2.3
Homo sapiens [10]
  Ratio IC50/EC50: < 2

## O[C@@H]1CCOC[C@H]1[C@H]1c2ccccc2-c2cncn21
[3]
  EC50: 2900 nM
Homo sapiens [4]
  Ratio EC50: 14
[5]
  logD: 1.5
Cytochrome P450 3A4
  IC50: 650 nM
Homo sapiens [10]
  Ratio IC50/EC50: 3.1

## O[C@@H]1CCCC[C@H]1[C@H]1c2ccccc2-c2cncn21
[2]
  EC50: 50 nM
[3]
  EC50: 720 nM
Homo sapiens [4]
  Ratio EC50: 14
[5]
  logD: 2.7
[6]
  CLhep predicted: 9.7 mL/min/kg
[7]
  CLhep predicted: 37 mL/min/kg
[8]
  CLhep predicted: 62 mL/min/kg

## O[C@@H](C[C@H]1c2ccccc2-c2cncn21)C1CCCCC1
[5]
  logD: 2.8
[6]
  CLhep predicted: 18 mL/min/kg
[7]
  CLhep predicted: 45 mL/min/kg
[8]
  CLhep predicted: 80 mL/min/kg

## O[C@@H]1CCC[C@H]1[C@H]1c2ccccc2-c2cncn21
[2]
  EC50: 70 nM
[3]
  EC50: 2200 nM
Homo sapiens [4]
  Ratio EC50: 31
[5]
  logD: 2.2
[6]
  CLhep predicted: 5 mL/min/kg
[7]
  CLhep predicted: 35 mL/min/kg
[8]
  CLhep predicted: 59 mL/min/kg
